CHOP inhibitor: inhibitors of CHOP promoter induction, primary screen, cell-based, unfolded protein response, luciferase reporter; CHO-K1 CHOP-promoter luciferase, tunicamycin-induced, 15-18 h; AID 2732, 2010; 220,000 tested, 3.8% active; inhibition, % at 10 µM;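 active means compounds that reduced the stress-induced luciferase reporter signal by more than about 70% of percent inhibition, limit read from the data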;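 further: 0% = tunicamycin plus vehicle and 100% = wells without tunicamycin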
Jurkat NFkB inh: inhibitors of induced NF-kB luciferase reporter, primary screen, TCR NF-kB activation inhibitor project, cell-based, luminescence, uHTS. Jurkat, PMA/ionomycin-induced NF-kB luciferase reporter. 330,000 tested, 0.53% active. inhibition, % at 4 µM; in the data active means inhibition above about 50%
UPR CHOP act: activators of apoptotic CHOP UPR arm, primary screen, cell-based, CHO-CHOP luciferase reporter, luminescence, uHTS | UPR activation; percent of tunicamycin response over DMSO baseline | activation, % at 10 µM | 330,000 tested, 0.34% active;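 active means at 10 µM dose, activation of 40% or more, normalized to positive control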;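 further: 100% = tunicamycin at 10 µg/mL and 0% = DMSO alone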
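Test system: CHO CHOP reporter cells. Input: 500 CHO-CHOP cells per well. Medium: F12 with 10% FBS. Technique: luciferase luminescence. Measure: percent activation relative to tunicamycin control. Dosing: 10 µM compound, 0.5% DMSO. Timing: 16-18 h cell attachment, then 6 h compound exposure, 37 °C.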
XBP1 UPR activ: activators of adaptive XBP1 UPR arm, primary screen, cell-based, CHO-XBP1 luciferase reporter, luminescence, uHTS; IRE1-XBP1 UPR activation; percent of tunicamycin response, DMSO as zero; activation, % at 20 µM; 330,000 tested, 0.33% active;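 active means versus positive control, 20 µM dose yields 30% or more activation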;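 further: 100% = tunicamycin at 10 µg/mL and 0% = DMSO only wells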
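Material: CHO cell line with stable XBP1 luciferase reporter; buffer or medium: F12 medium containing 10% fetal bovine serum; compound: single point, 20 µM final compound, 1% DMSO; incubation: 6 h treatment, 37 °C; measured by: glow luminescence from Steady-Glo reagent; evaluation: activation, % of tunicamycin; control set: tunicamycin high, DMSO low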
697 NFkB inh: inhibitors of PMA/ionomycin-induced NF-kB reporter, 697 cells, primary screen, B-cell NF-kB inhibitor project, cell-based, luminescence, uHTS; 697 B-cell NF-kB luciferase reporter, 16 h; inhibition, % at 4 µM; 330,000 tested, 0.33% active; in the data active means inhibition above about 35%
UPR CHOP confirm: activators of apoptotic CHOP UPR arm, confirmation, cell-based, CHO-CHOP luciferase reporter, single concentration; CHO-CHOP cells, CHOP-luciferase reporter luminescence; percent of tunicamycin response, DMSO as zero; activation, % at 10 µM; shares compounds with UPR CHOP act; 1,000 tested, 64% active; AID 463112, 2010; in the data active means activation above about 33%;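 further: 0% = DMSO wells and 100% = tunicamycin 10 µg/mL wells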
Active calls of the source: *; . = not tested or not shown. Only a selection was taken, and hits are over-represented in it overall.

SMILES | CHOP inhibitor | Jurkat NFkB inh | UPR CHOP act | XBP1 UPR activ | 697 NFkB inh | UPR CHOP confirm
COC(=O)c1cc(=O)n(CCc2ccc(OC)c(OC)c2)c(=Nc2ccc(F)c(Cl)c2)s1 | -22.4 | 30.6 | 40.9* | 12.8 | 3.6 | 63.0*
COc1ccccc1N1CCN(/N=C/c2ccc(O)c(O)c2)CC1 | -5.5 | 34.3 | 184.2* | 9.4 | -63.3 | 101.3*
CCOC(=O)c1c(C)oc2c1c(C(c1cccnc1)N1CCCCC1)c(O)c1ccccc12 (configuration not stated) | 17.2 | -82.2 | 114.0* | 11.3 | -10.8 | 181.9*
Cn1cc(/C=C2\SC(=O)NC2=S)c2ccccc21 | 39.9 | -9.0 | 50.9* | 17.5 | -9.8 | 66.6*
O=C1C2C3C=CC(CC3)C2C(=O)N1c1ccccc1F (configuration not stated) | . | -10.7 | -3.3 | -2.4 | -1.7 | .
O=Cc1ccc(O)c2ncccc12 | 20.2 | 14.6 | 86.3* | 23.9 | -5.1 | 88.6*
O=C(CN1C(=O)C(=O)N(C2CCCC2)C1=O)Nc1ccc(OC(F)F)cc1 | . | -7.2 | -2.7 | 1.5 | 13.8 | .
Cc1c(C#N)c(NC(=O)CCl)n(Cc2cccs2)c1C | 53.1 | 13.6 | 86.8* | -2.2 | 28.2 | 71.4*
CCOC(=O)c1c(C)oc2c1c(C(c1ccccc1)N1CCOCC1)c(O)c1ccccc12 (configuration not stated) | -22.6 | -112.2 | 61.6* | 10.5 | -101.8 | 72.9*
Cc1cccnc1NC(=O)CN1C(=O)NC(C)(c2ccc3ccccc3c2)C1=O (configuration not stated) | . | -9.5 | -0.6 | -0.8 | 11.6 | .
COc1ccc(CNC2CC(C)N(C)CC2C)cc1OC (configuration not stated) | . | -15.6 | 2.2 | -3.9 | 18.5 | .
COc1ccc2c(c1)sc(N)[n+]2Cc1cc(C)cc2cccnc12 | 8.2 | . | . | . | . | .
COc1ccc(-c2cc3ccccc3oc2=O)cc1NC(=S)NC(=O)c1ccc2c(c1)OCCO2 | -13.1 | -61.6 | 86.5* | 198.5* | -68.3 | 55.0*
Cn1nnnc1Sc1ncnc2scc(-c3cc4ccccc4o3)c12 | . | 32.4 | 86.2* | -7.5 | 19.5 | 117.8*
CCc1cccc2c(C(=O)CCl)c[nH]c12 | -141.5 | 11.9 | 84.1* | -0.3 | 11.0 | 66.2*
Cc1c(C#N)c(NC(=O)CCl)n(Cc2ccccc2)c1C | -11.5 | 20.4 | 112.9* | -4.9 | 17.1 | 56.6*
CN1C(=O)C2(Oc3ccccc3C3CC(c4ccccc4)=NN32)c2ccccc21 (configuration not stated) | 7.0 | -74.9 | 2.9 | 1.1 | -60.7 | .
Cc1ccc(N=C2C(=S)N(c3ccc(C)cc3)C(=N)N2/N=C/c2ccc(Cl)cc2)cc1 | 49.8 | -45.5 | 56.5* | 7.3 | -36.5 | 17.2
CCc1ccc2nc(N(CCCN(C)C)C(=O)c3ccc(S(=O)(=O)N(C)C4CCCCC4)cc3)sc2c1 | . | -11.2 | 112.8* | 130.6* | -8.0 | 65.3*
COc1ccc(OCCCC(=O)Nc2cc(S(=O)(=O)N3CCCCC3)ccc2C)cc1 | . | -9.2 | -1.2 | -3.5 | -6.2 | .
CC(C)(C)c1ccc(OCc2ccc(C(=O)N/N=C/c3ccc(O)c(O)c3)cc2)cc1 | 27.9 | -4.0 | 40.9* | 19.8 | -151.2 | 26.6
COc1cc2c(cc1NC(=O)CSc1ccc(C)cc1)oc1ccccc12 | -12.1 | -1.5 | -2.0 | -0.2 | 4.5 | .
CC(=O)Oc1cccc(N2C(=O)c3ccc(C(=O)Nc4c[nH]c(=O)[nH]c4=O)cc3C2=O)c1 | 30.3 | -12.4 | -1.7 | 1.2 | -10.9 | .
COc1ccc(C(C[N+](=O)[O-])c2c(C)[nH]n(-c3ccccc3)c2=O)cc1 (configuration not stated) | . | -5.2 | 88.6* | -7.0 | 1.3 | -0.2
COC(=O)c1ccc(C(=O)OC)c(NC(=O)CSc2cccc[n+]2[O-])c1 | -63.8 | -9.7 | 86.8* | 19.0 | -0.8 | 122.0*
SMILES | CHOP inhibitor | Jurkat NFkB inh | UPR CHOP act | XBP1 UPR activ | 697 NFkB inh | UPR CHOP confirm
Cc1cc(C(=O)c2ccccc2)c(NC(=O)CCl)s1 | -152.2 | 2.6 | 44.7* | 2.7 | -12.3 | 3.6
COc1ccc(CCNc2cc(C)nc3c(-c4ccc(Cl)cc4)cnn23)cc1OC | 0.1 | -7.3 | -2.6 | -7.5 | 12.9 | .
CCN(CC)C(=O)c1sc2c(c1C)c(=O)n(-c1ccc(C)c(C)c1)c(=O)n2CC(=O)NCC1CCCO1 (configuration not stated) | -8.9 | -12.0 | -0.9 | -1.8 | -9.1 | .
Cc1cc(/C=C2\NC(=O)N(Cc3ccc(Cl)cc3)C2=O)c(C)n1C | 31.2 | . | . | . | . | .
O=C(Oc1ccccc1/C=C\C(=O)c1cc2ccccc2o1)c1ccccc1 | -36.6 | -99.3 | 73.1* | 27.4 | -76.1 | 243.9*
CC(=O)Oc1ccc2nc(/C=C/c3ccccc3)oc(=O)c2c1 | . | -6.9 | 3.9 | 4.7 | -20.5 | .
CCN1CCN(Cc2ccc(NC(=O)c3cc(NC(=O)c4ccc5n[nH]nc5c4)cc(OC)c3)cc2C(F)(F)F)CC1 | -1.7 | 0.1 | 0.3 | -0.5 | -4.4 | .
CCOc1c(OC(C)=O)ccc(/C=C/c2ccc3cccc(OC(C)=O)c3n2)c1[N+](=O)[O-] | 22.0 | -87.9 | 4.5 | 4.1 | -33.9 | .
COc1ccc2c(c1OC)C(=O)N1C2SC[C@H]1C(=O)NC1CCCC1 (some centres not stated) | . | -0.2 | 1.1 | -3.8 | -41.9 | .
COc1cc(C(=O)Sc2ccc(Cl)cc2)cc(OC)c1OC | 61.5 | -10.5 | 54.6* | 21.3 | 16.8 | 72.8*
O=C(O)c1cc(S(=O)(=O)NCC2COc3ccccc3O2)ccc1Cl (configuration not stated) | . | -7.7 | 0.7 | -0.3 | 7.2 | .
CCC1(C)CC2(CCCN(CCC(=O)c3ccccc3)C2)CCO1 (configuration not stated) | -27.7 | -14.0 | 1.2 | -4.8 | -6.5 | .
O=C1C=CC(=O)N1c1cccc(-c2ccccc2)c1 | 20.3 | -3.5 | 82.2* | -7.4 | 8.2 | 10.3
O=C1/C(=C/c2ccccc2[N+](=O)[O-])COc2ccccc21 | 95.1* | 17.1 | 173.1* | -0.7 | -6.7 | 85.5*
Oc1ccc(/C=N/N2CCCCC2)cc1O | . | 11.3 | 178.5* | 5.3 | -96.4 | 38.0*
CCc1ccc(CNC(=O)CN2C(=O)COc3ccccc32)cc1 | 18.1 | -23.5 | -0.6 | -2.0 | -37.2 | .
O=[n+]1c2c(n([O-])c3cc(F)c(N4CCCC4)cc31)CCC2 | . | 3.1 | 40.8* | 23.6 | -20.8 | -0.7
Cc1sc2ncnc(N3CCCCC3)c2c1C | 23.4 | -14.4 | -1.2 | 1.2 | -29.7 | .
Cc1cccc(N2CCN(C(=O)c3cc(C)oc3C)CC2C)c1 (configuration not stated) | 13.5 | 14.0 | 1.4 | -0.2 | -40.4 | .
O=C(COc1ccc(Br)cc1Cl)NC(=O)NC1CCCC1 | . | -55.3 | 6.7 | 2.9 | -75.5 | .
Cc1c(C#N)c(NC(=O)CCl)n(Cc2ccc(F)cc2)c1C | -91.6 | 4.0 | 65.2* | -0.2 | 30.4 | 73.6*
COC(=O)c1ccccc1NC(=O)c1cccnc1 | . | -1.2 | 0.5 | -0.7 | -9.6 | .

High-throughput results deposited in PubChem BioAssay by several laboratories.
